Hits are enriched below; roughly 2.2% of the tested compounds scored in any of these assays.
PPC-1+TRAIL kill: PPC-1 cancer cell killing with TRAIL present; PPC-1 cells + TRAIL, ATPLite viability luminescence; cell killing (% activity), % at 4 µM or 5 µM; AID 1443; actives 0.41% (n = 220,000);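 active = cell killing above 50% in the first pass at 4 µM, then a duplicate retest at 5 µM averaging 50% or more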;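 note: plate controls were cells with TRAIL plus DMSO for no effect and medium-only wells lacking cells for full effect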
APP 5'UTR act: APP 5'UTR luciferase reporter activation | SH-SY5Y APP 5'UTR luciferase reporter, luminescence; zero percent = DMSO vehicle wells | activation, % at 2 µM | actives 1% (n = 190,000);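 active = activation above a set limit, based on mean plus 3 SD of controls, cut at about 140% in these data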
FLuc act counter: firefly luciferase counter-screen for stimulation assays. P08659. ATPlite luciferase biochemical, luminescence, 10 min; 0 = ATP-free wells, 1 = DMSO control. activation factor at 10 µM. 200,000 tested, under 10 active. AID 1027;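 active = luciferase activation factor, scaled between plate controls, of at least 2 with compound at 10 µM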
Target sequence (P08659 whole entry, looked up): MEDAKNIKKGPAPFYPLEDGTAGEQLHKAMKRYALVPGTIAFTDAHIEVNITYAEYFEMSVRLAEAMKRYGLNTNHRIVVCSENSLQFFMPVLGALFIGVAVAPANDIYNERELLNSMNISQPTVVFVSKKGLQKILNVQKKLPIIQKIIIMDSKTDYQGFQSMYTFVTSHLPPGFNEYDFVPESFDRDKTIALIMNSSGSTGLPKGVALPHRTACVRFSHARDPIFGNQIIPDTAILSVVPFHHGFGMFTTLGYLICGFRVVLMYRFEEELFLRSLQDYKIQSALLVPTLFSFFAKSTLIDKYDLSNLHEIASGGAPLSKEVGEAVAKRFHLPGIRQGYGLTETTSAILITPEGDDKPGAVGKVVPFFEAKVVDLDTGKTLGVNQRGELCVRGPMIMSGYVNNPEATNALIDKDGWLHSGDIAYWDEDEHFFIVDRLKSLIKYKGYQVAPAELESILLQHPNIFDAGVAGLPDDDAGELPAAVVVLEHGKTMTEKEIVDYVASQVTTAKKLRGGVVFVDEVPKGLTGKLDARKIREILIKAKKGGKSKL
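System: cell-free luciferase reagent; medium: PBS as buffer for the ATP substrate; doses: test compounds dosed from 2 mM stocks in 100% DMSO; incubation: 10 min, room temperature; measured by: luminescence from luciferase reaction; read-out: luciferase activation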
NF-kB neuron act: compounds increasing NF-kB expression in human neuronal cells. NF-kB reporter expression; hits give high values. fold change at 12.5 µM. actives 1.6% (n = 190,000). AID 1239; in the data active = fold change above about 3.3
FLuc inh counter: Photinus pyralis luciferase inhibition counter-screen. P08659. ATPLite firefly luciferase biochemical luminescence, 10 min. inhibition, % at 10 µM. actives 1.5% (n = 200,000). AID 1006;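 active = inhibition above about 50% when tested at 10 µM, limit read from the data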
TRAIL sens C8: sensitizes caspase-8 expressing cells to TRAIL. inhibition (viability loss, TRAIL sensitization), % at 10 µM. NB7+C8 cells + TRAIL, ATPlite viability luminescence. actives 1% (n = 360,000);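 active = compounds causing at least 50% loss of cell viability in the single-dose screen, relative to plate controls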
An asterisk follows results filed as active; . = no result given.

SMILES	PPC-1+TRAIL kill	APP 5'UTR act	FLuc act counter	NF-kB neuron act	FLuc inh counter	TRAIL sens C8
COC(=O)[C@@]12C[C@@H](CC(=O)NCCC(C)C)C(=O)N(Cc3ccc4c(c3)OCO4)C1=CCC(C)(C)C2	.	.	.	.	.	-8.5
O=c1[nH]c(/C=C/c2ccc(Br)cc2)nc2ccccc12	.	.	.	.	.	78.0*
Cc1ccc(C)c(-c2nnc(NC(=O)c3ccco3)o2)c1	.	.	.	.	.	24.8
O=C(Nc1ccon1)c1sc2cc(F)ccc2c1Cl	7.2	33.6	0.8	2.37	21.0	5.7
COc1cc2c3nnc(-c4ccc(F)cc4)c-3cn(Cc3ccccc3)c2cc1OC	27.9	15.5	1.1	1.04	-6.1	66.7*
CN(C)c1ccc(N=Cc2nc(-c3ccccc3)oc2OC(=O)c2ccccc2)cc1	15.9	155.2*	1	2.04	1.1	9.2
CCOC(=O)C1(C)CCCN1C(=O)c1ccc(C(F)(F)F)nc1C (stereo not given)	.	.	.	.	.	-4.9
O=C(Nc1ccc2oc(-c3ccccc3)nc2c1)c1ccco1	6.3	177.7*	0.7	5.11*	29.2	32.2
Cc1cc(/C=N/NC(=O)c2ccncc2)c(C)n1-c1ccccc1	20.4	17.5	0.3	1.03	69.7*	14.4
N/C(=N\OC(=O)c1cccc(F)c1)c1ccccc1	19.5	94.2	0.1	2.41	91.1*	74.2*
Cc1ccc(/C=C2\Sc3ccccc3C2=O)s1	10.8	28.2	0.1	5.52*	87.3*	8.1
O=C(Nc1ccccc1C(=O)O)c1ccc(Cl)c(S(=O)(=O)N2CCOCC2)c1	33.3	9.3	0.4	0.72	60.0*	25.8
O=C1c2ccccc2C(=O)c2c(Nc3ccc(CCO)cc3)ccc(O)c21	-1.6	.	.	.	.	-2.3
Cc1ccc(NC(=O)c2noc3c2CCCCC3)cc1	21.9	140.0*	0.7	8.1*	31.6	18.0
COc1ccc(C/C(N)=N/OC(=O)c2ccc(Cl)cc2)cc1	7.0	14.0	1	1.85	-4.8	2.7
COc1ccc(C(=O)Nc2nnc(SCC(=O)NC3CC3)s2)cc1	.	.	.	.	.	78.4*
C/C(=N\NC(=O)CNC(=O)c1ccc2c(c1)OCCO2)c1ccco1	2.0	.	.	.	.	3.1
Cc1ccc(C(=O)C(C)OC(=O)c2ccccc2[N+](=O)[O-])cc1 (stereo not given)	18.8	172.9*	0.3	9.63*	65.4*	31.4
CCN=c1scc(-c2ccco2)n1/N=C/c1ccc(O)cc1	5.4	78.5	0.7	1.14	29.2	-0.1
COc1ccc(NC(=O)CCC(=O)c2cccs2)cc1Cl	.	.	.	.	.	-3.8
Cn1c(=NC(=O)CCl)sc2ccccc21	12.0	-24.9	1	0.13	-2.9	94.0*
Cc1ccc(Nc2nc(N)c3ccccc3n2)cc1C	.	.	.	.	.	78.9*
Cc1ccc2nc(-c3ccccc3N)[nH]c2c1	46.8	198.2*	0.2	1.07	80.1*	33.1
Cc1ccc(OC(=O)c2cccc([N+](=O)[O-])c2)c(-n2nc3ccccc3n2)c1	-0.1	115.4	1.1	1.2	-8.1	8.2
COCC(=O)Nc1ccc(OC)c(Cl)c1	16.1	-1.1	1	1.02	2.7	5.4
SMILES	PPC-1+TRAIL kill	APP 5'UTR act	FLuc act counter	NF-kB neuron act	FLuc inh counter	TRAIL sens C8
COc1cc2c(cc1OC)-c1nnc(C)n1C1(CCCC1)C2	0.5	-6.0	1	1.05	-4.5	-6.6
CCN(CC)c1ccc(-c2sc(Nc3ccccc3)n[n+]2-c2ccc(F)cc2)cc1	.	.	.	.	.	17.4
Cc1ccc(OC(=O)COc2ccccc2C)c(-n2nc3ccccc3n2)c1	12.9	91.3	1	3.8*	-0.2	7.1
CCOC(=O)c1c(C)nc2c3ccccc3ccn12	24.8	160.3*	0.5	5.01*	53.7*	49.6*
COCCNC(=O)c1onc(CSc2ccccc2F)c1C(=O)O	55.0*	4.2	1.1	0.9	-6.1	-1.5
CN(NC(=O)c1ccc(Cl)cc1)c1nc(-c2ccccc2)nnc1C(F)(F)F	-17.4	2.8	1	1.18	-4.8	48.7*
O=C(NCCSSCCNC(=O)c1ccccc1)c1ccccc1	.	.	.	.	.	-3.8
COc1ccccc1NC(=O)c1ccc(Cl)c(S(=O)(=O)N2CCOCC2)c1	-3.2	13.8	1	1.05	-4.8	-3.9
Fc1ccccc1Cn1nnc(-c2ccc3c(c2)OCO3)n1	25.5	166.5*	0.6	5.7*	39.0	28.8
N/C(=N\OC(=O)c1ccc(Cl)cc1)c1cccnc1	26.4	44.9	0.1	2.53	94.3*	91.0*
CCCCNc1c(-c2ccc(SC3CCCCC3)cc2)nc2ccccn12	.	.	.	.	.	35.7
Cc1ccc(-c2nn(-c3ccccc3)cc2C=O)o1	17.2	143.6*	0.4	4.45*	62.2*	20.7
Cc1ccc(OCc2nc(-c3ccccn3)n[nH]2)cc1	29.9	25.9	0.8	13*	15.4	20.4
CCc1ccc2oc(-c3cc(N)cc(C)c3O)nc2c1	7.8	104.4	0.4	1.21	61.9*	20.7
COC(=O)N/N=C/c1cc(C)n(-c2ccccc2)c1C	9.1	.	0.5	1.09	52.3*	9.3
O=C(N/N=C/c1cccnc1)c1cc(-c2ccccc2)nc2ccccc12	.	.	.	.	.	34.7
Cc1ccc(C)c(C(O)c2ncc(-c3ccccc3F)[nH]2)c1 (stereo not given)	.	.	.	.	.	3.1
CN(C)c1ccc(/C=N/N=C2/NC(=O)/C(=C/c3ccc([N+](=O)[O-])cc3)S2)cc1	54.2*	6.4	0.1	0.8	88.6*	87.1*
COc1cccc(C(=O)NCCSc2ccc(F)cc2)c1	-12.0	47.2	1	4.76*	2.3	-2.8
COC(=O)COc1ccc(C)cc1-n1nc2ccccc2n1	6.3	-0.8	1.1	1.09	-6.3	-21.1
COc1ccc(/C=N/NC(=S)Nc2ccccc2[N+](=O)[O-])cc1O	25.3	206.0*	0.6	0.43	38.9	17.8
CC1=NN(c2ccccc2)C(=O)C1CCC#N (stereo not given)	.	.	.	.	.	10.6
COc1ccc([C@H]2CC(=O)C[C@@H](CCn3cc(C(C)C)nn3)O2)cc1	.	.	.	.	.	-13.0
O=c1cc(-c2ccccc2)oc2ccc(Cl)cc12	.	.	.	.	.	25.4
CCn1c(-c2ccccc2)c(C(=O)CCl)c2ccccc21	3.5	2.8	1.1	0.13	-7.4	5.4
O=c1ccc(-c2nc3ccccc3n2C(CCc2ccccc2)c2nc3ccccc3[nH]2)c[nH]1 (stereo not given)	.	.	.	.	.	6.4
Clc1ccc(CSc2ccc(-c3ccco3)nn2)cc1	8.3	5.2	0.8	1.93	17.9	8.7
CN1/C(=C\C=Nc2ccc3ccccc3c2)C(C)(C)c2ccccc21	20.6	15.1	1	0.4	-2.4	9.1
Cc1ccc(-c2cc(C(=O)NCC3CCCO3)no2)cc1 (stereo not given)	47.2	111.6	0.6	3.25	42.6	18.6
O=C(NNC(=O)c1cc(-c2ccccc2)nc2ccccc12)Nc1cccc(Cl)c1	10.3	-7.6	1.1	0.68	-5.7	-10.5

Source: PubChem (several laboratories)
